NR2E3 ag-1 – agonists of human NR2E3 nuclear receptor | Q9Y5X4 | CHO-S Gal4-NCOR/VP16-NR2E3 two-hybrid, luciferase | inhibition of corepressor binding, % at 3.98 µM | 360,000 tested, 0.35% active;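 active = inhibition above the mean of all tested compounds plus 3 SD, cut at about 70% in these data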;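 note: 0% = DMSO with NR2E3 transfected cells and 100% = cells lacking NR2E3 construct; higher means lower luciferase signal from less NR2E3 corepressor binding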
GASC-1 inh – human JMJD2C demethylase inhibition | Q9H3R0 | GST-JMJD2C(1-420) H3K9me3 demethylation, DELFIA europium | inhibition, % at 2.35 µM | 330,000 tested, 0.069% active;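 active = more than half of a compound's replicate wells show inhibition beyond 50%, single wells judged on their own value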;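 note: signal counts dimethyl H3K9 product captured on neutravidin plate; 0% = median of DMSO wells and 100% = 0.3 times that DMSO median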
Target sequence (Q9H3R0 1-420 limits assumed): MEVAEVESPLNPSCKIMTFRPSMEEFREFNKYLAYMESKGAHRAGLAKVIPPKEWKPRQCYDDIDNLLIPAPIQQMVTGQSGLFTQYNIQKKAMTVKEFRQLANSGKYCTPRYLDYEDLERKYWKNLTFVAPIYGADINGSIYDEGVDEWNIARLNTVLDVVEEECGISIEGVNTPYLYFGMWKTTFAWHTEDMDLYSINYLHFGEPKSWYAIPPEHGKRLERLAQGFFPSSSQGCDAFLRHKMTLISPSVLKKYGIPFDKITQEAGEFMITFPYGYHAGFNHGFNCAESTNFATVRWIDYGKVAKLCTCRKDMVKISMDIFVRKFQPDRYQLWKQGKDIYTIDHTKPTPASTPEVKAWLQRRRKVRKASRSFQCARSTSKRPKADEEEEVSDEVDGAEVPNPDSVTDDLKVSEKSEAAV
DAX1 inh-1 – inhibitors of DAX1 repression of SF-1 activated StAR promoter | HEK293T StAR-luciferase reporter, SF-1/DAX-1 repression relief | inhibition, % at 6.8 µM | 370,000 tested, 1.1% active;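 active = inhibition above the mean over all tested compounds plus 3 SD, cut at about 3.6% in these data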;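 note: 0% = DAX-1 cells with DMSO and 100% = cells lacking DAX-1 with DMSO; higher inhibition means more luminescence from relief of DAX-1 repression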
DAX1 inh-2 – inhibits human nuclear receptor DAX1; P51843; HEK293 Gal4-DAX1 luciferase reporter, luminescence; inhibition, % at 6.75 µM; 340,000 tested, 0.99% active; AID 504766;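 active = inhibition above the mean over all tested compounds plus 3 SD, cut at about 4.2% in these data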;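 note: 0% = DAX1-transfected cells with DMSO and 100% = empty-vector control cells with DMSO; inhibition shows as a rise in luminescence from relieved DAX1 repression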
NR2E3 ag-2 – activates human photoreceptor nuclear receptor NR2E3; Q9Y5X4; GST-NR2E3/biotin-RetCOR TR-FRET, 1536-well; inhibition of corepressor binding, % at 4.78 µM; 320,000 tested, 0.12% active;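 active = percent inhibition above the cutoff of mean plus 3 SD of all tested compounds, set per screening campaign, cut at about 20% in these data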;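 note: 0% = DMSO wells and 100% = biotin wells as full block of FRET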
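Format: 1536-well format; test system: GST-NR2E3 and biotin-RetCOR proteins; read-out basis: percent inhibition of TR-FRET ratio; timing: 5 h incubation at 4 °C; detection: time-resolved FRET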
SMARCA2 activ – SMARCA2 function activation, primary screen; MG213 cells, MMTV-luciferase reporter, dexamethasone, overnight; activation, % at 9.1 µM; 370,000 tested, 1% active; in the data active = activation above about 7.8%;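 note: 0% = vehicle wells and 100% = reference activator wells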
* marks the source's active call; other numbers are inactive results; . = no result shown. Hits are enriched below; roughly 3.2% of the tested compounds scored in any of these assays.

SMILES	NR2E3 ag-1	GASC-1 inh	DAX1 inh-1	DAX1 inh-2	NR2E3 ag-2	SMARCA2 activ
CC1CN(C(=O)c2cc(S(=O)(=O)N3CCN(c4ccccc4)CC3)ccc2Cl)CC(C)O1 (stereo not drawn)	10	-9	-6	-2	-2	-1
CC(=O)N1CCC(=NNC(=O)c2cccs2)CC1	-110	-5	4.0*	5.3*	2	6
Cc1cc(Oc2ccc(=O)[nH]n2)nc(Cl)n1	-18	2	0	0	-1	1
O=C(CSc1nnc(NC2CCCCC2)s1)Nc1ccc2c(c1)C(=O)c1ccccc1C2=O	-112	-1	3	12*	0	2
Cc1ccsc1C(=O)NNC(=S)NC1CCCCC1	-41	-6	4.1*	1	1	1
O=C(NNS(=O)(=O)c1cccc(Cl)c1)c1cc(-c2ccc(F)cc2)nc2ccccc12	-34	11	0	2	2	-3
CCC(=O)N1CCCc2cc(S(=O)(=O)N3CCN(c4ncccn4)CC3)ccc21	-7	-16	0	0	0	-1
O=C(Oc1cccc2ccccc12)c1ccccc1	-1	.	2	7.1*	.	3
CCOc1cccc2cc(-c3csc(NC(=O)CCC(=O)NCCCN4CCC(C)CC4)n3)c(=O)oc12	.	-6	.	.	-6	.
COC(=O)c1ccc(C)c(NC(=O)CN(c2cc(OC)ccc2OC)S(C)(=O)=O)c1	-29	.	4.2*	1	5	1
S=C(Nc1cccc(Cl)c1)OC1CCC12CCC(c1ccccc1)CC2 (stereo not drawn)	.	.	-1	.	.	-2
Cc1cc(C)cc(C(=O)OCCCN(C)C2CN(Cc3cn(Cc4ccccc4F)nn3)S(=O)(=O)C2)c1 (stereo not drawn)	.	.	-1	.	.	-2
COc1ccc(NC(=S)NC(=O)/C=C/c2ccco2)cc1	1	1	0	4.8*	5	0
[O-]c1n[n+](-c2ccc(Cl)cc2Cl)cc2ccccc12	26	-11	0	4.4*	-1	-4
CCn1c(SCC(=O)Nc2ccccc2-c2ccccc2)nnc1-c1cnccn1	.	.	0	.	.	5
O=C(N1CCOCC1)N1CC[C@H]2[C@H](CCCN2Cc2cc(F)cc(F)c2)C1	.	.	0	.	.	2
O=c1ccnc2n1COCS2	6	-8	2	6.1*	-2	-5
O=S1(=O)c2c(NCc3ccco3)cccc2Oc2ccccc2CN1Cc1cn(Cc2ccc(Cl)cc2)nn1	.	.	1	.	.	-3
Cc1cc(Br)ccc1OCC(=O)NC1CCCC1	-23	4	-7	-2	0	0
O=c1n(-c2ccc(Br)cc2)cnn1-c1ncccc1[N+](=O)[O-]	-106	-5	3	4.3*	-3	6
COC(=O)C1CN(Cc2cn(Cc3ccc(Cl)cc3)nn2)CCS(=O)(=O)N1Cc1ccc(OC)cc1 (stereo not drawn)	.	.	-2	.	.	-2
Cc1ccsc1C(=O)OCc1nnc(-c2ccccc2)o1	-54	2	4.0*	2	.	3
COc1ccc(OCC(=O)Nc2ccc3c(c2)CCC3)cc1	0	7	0	0	1	0
O=C(Nc1cccc(S(=O)(=O)N2CCCCC2)c1)C1COc2ccccc2O1 (stereo not drawn)	6	-6	0	-1	.	-2
Nc1ccc(Cl)c(-c2nc3ncccc3o2)c1	-44	-3	0	0	4	2
SMILES	NR2E3 ag-1	GASC-1 inh	DAX1 inh-1	DAX1 inh-2	NR2E3 ag-2	SMARCA2 activ
COc1ccc(/C=C\c2nc(=O)c3ccccc3o2)cc1	-50	1	4.2*	-1	.	5
C#CCNC(=O)C1=C[C@@H](C2CCCCC2)[C@H](CCCO)[C@@H](OCC)O1	-5	4	0	5.3*	3	2
CC1CN(C(C)C)C(=S)NC1=O (stereo not drawn)	3	.	3.6*	-1	.	-2
CC(COc1cccc(Br)c1)CN1CCC(C(O)(c2ccccc2)c2ccccc2)CC1 (stereo not drawn)	.	.	-2	.	.	-8
O=C(O)c1ccc2c(c1)C(=O)N(CCC1=CCCCC1)C2=O	3	101*	0	0	2	1
COc1ccccc1C(=O)N(Cc1ccccn1)CC1CCCO1 (stereo not drawn)	.	.	1	.	.	0
Cc1cc(Nc2ccc(F)c(Cl)c2)n2nc(C)nc2n1	18	4	-1	0	3	-1
COc1ccc(NC(=O)c2sc(SCc3ccccc3)nc2N)cc1	-14	-3	0	0	-1	-2
CCCNC(=O)C(Cc1ccccc1)NS(=O)(=O)c1cccc2nsnc12 (stereo not drawn)	-16	-1	0	1	0	-1
CC(=O)N1CSCC1C(=O)NNS(=O)(=O)c1cccc(C(F)(F)F)c1 (stereo not drawn)	-2	4	0	6.3*	2	-2
CCOc1ccc(-c2nc(CSCC(=O)NC3CCN(Cc4ccccc4)CC3)c(C)o2)cc1	12	.	-3	-2	.	-2
Cc1ccc2nc(SCCCCOc3ccccc3)[nH]c2c1	28	-8	.	0	0	.
O=C(NCc1ccc2c(c1)OCO2)c1ccc2c(=O)n(C3CCCC3)c(=O)[nH]c2c1	16	1	0	4.9*	-3	-2
CS(=O)(=O)N1CCN(Cc2cc(=O)n3ccsc3n2)CC1	3	-7	0	5.2*	3	1
C/C(=N\NC(=O)c1ccc(Cn2cc(Br)cn2)o1)c1ccc(NC(=O)c2ccoc2C)cc1	-94	-6	4.4*	0	.	5
CCCC(=O)Nc1sc(C(=O)Nc2cccc(N)c2)c(C)c1C(=O)OC	-64	2	3.9*	0	-2	5
COc1ccc(-c2cc3ccccc3cn2)cc1	-165	0	3.9*	1	4	5
CCOC(=O)c1cnn2c(C)cc(-c3ccccc3)nc12	-108	-5	2	4.3*	-1	7.9*
Cc1ccc2nc(-c3ccc(NC(=O)CSc4nnc(-c5ccccc5)n4Cc4ccco4)cc3)sc2c1	.	.	2	.	.	1
